KCNK9 inh = human KCNK9 channel inhibition; B-score at 10 µM; Q9NPC2; HEK293 KCNK9, FluxOR thallium flux fluorescence; stronger effect = lower value; 310,000 tested, 1.2% active; AID 488922;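 active means ratio B-score over 3 SD below the library mean, with starting fluorescence within 5 SD of its mean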;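 further: negative B-score means less thallium flux so channel inhibition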
Target sequence (Q9NPC2 whole entry, looked up): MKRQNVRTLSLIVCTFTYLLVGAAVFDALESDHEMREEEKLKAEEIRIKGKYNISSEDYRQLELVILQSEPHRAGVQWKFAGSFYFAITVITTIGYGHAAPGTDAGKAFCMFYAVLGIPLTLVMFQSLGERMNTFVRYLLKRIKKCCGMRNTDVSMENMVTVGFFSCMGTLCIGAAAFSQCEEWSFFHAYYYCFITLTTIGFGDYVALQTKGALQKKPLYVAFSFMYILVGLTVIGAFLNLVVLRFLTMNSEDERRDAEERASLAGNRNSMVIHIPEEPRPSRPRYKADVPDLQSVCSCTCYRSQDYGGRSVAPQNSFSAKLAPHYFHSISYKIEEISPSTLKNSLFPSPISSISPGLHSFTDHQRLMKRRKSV
hERG rescue = shields human hERG channel from block by proarrhythmic agents; Q12809; CHO-hERG, FluxOR thallium flux, dofetilide IC70 present; activation (rescue from dofetilide block), less the hit threshold, % at 10 µM; 310,000 tested, 0.51% active; AID 1511;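 active means activation above the mean of controls blocked by dofetilide plus 5 SD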;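 further: thallium influx through hERG after potassium depolarization seen as dye fluorescence rise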
KCNQ1 inh = inhibitors of human KCNQ1 potassium channel; CHO-K1 KCNQ1, FluxOR thallium flux fluorescence; stronger effect = higher value; B-score at 10 µM; 310,000 tested, 1.3% active;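 active means compounds whose thallium flux B-score, printed positive for inhibition, exceeds three library SD while starting fluorescence stays within three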;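 further: channel opened by potassium depolarization with thallium stimulus after 20 min compound exposure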
KCNQ1 pot = potentiates or activates the human KCNQ1 potassium channel; P51787; CHO-K1 KCNQ1, thallium flux FluxOR fluorescence; stronger effect = higher value; B-score at 10 µM; 310,000 tested, 0.35% active; AID 2648;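 active means fluorescence ratio B-score, a plate-corrected score, at least three library SD, with initial intensity B-score within 5 SD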
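Test system: CHO-K1 cells stably expressing KCNQ1 / Medium: assay buffer / Also added: depolarizing K+/Tl+ stimulus, K2SO4 and Tl2SO4 each 12.5 mM in 5x stock / Incubation: 90 min dye loading and 20 min compound exposure, both at room temperature / Signal: thallium influx via FluxOR fluorescence, kinetic imaging / Evaluation: B score of baseline-normalized fluorescence ratio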
KCNK3 block = human KCNK3 channel inhibition, primary screen. CHO-KCNK3 thallium flux, FluxOR fluorescence; stronger effect = lower value. B-score at 10 µM. 340,000 tested, 0.84% active;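 active means B-score under library mean minus 4 SD, starting fluorescence ratio at most library mean plus 5 SD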;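 further: more negative B-score means stronger inhibition of thallium flux through KCNK3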
Kir21 block = Kir2.1 (mouse) channel inhibition; HEK293-Kir2.1, FluxOR thallium flux fluorescence; stronger effect = lower value; 310,000 tested, 0.85% active; B-score at 10 µM; AID 1672; P35561;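 active means fluorescence ratio B-score at or below minus 3 SD of library scores, with starting-brightness B-score within 2 SD, cut at about -4.2 in these data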;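 further: channel flux triggered by added potassium and thallium sulfate stimulus; B-score of peak minus minimum fluorescence over baseline after thallium stimulus; more negative B-score means stronger Kir2.1 block with less thallium influx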
Target sequence (P35561 whole entry, looked up): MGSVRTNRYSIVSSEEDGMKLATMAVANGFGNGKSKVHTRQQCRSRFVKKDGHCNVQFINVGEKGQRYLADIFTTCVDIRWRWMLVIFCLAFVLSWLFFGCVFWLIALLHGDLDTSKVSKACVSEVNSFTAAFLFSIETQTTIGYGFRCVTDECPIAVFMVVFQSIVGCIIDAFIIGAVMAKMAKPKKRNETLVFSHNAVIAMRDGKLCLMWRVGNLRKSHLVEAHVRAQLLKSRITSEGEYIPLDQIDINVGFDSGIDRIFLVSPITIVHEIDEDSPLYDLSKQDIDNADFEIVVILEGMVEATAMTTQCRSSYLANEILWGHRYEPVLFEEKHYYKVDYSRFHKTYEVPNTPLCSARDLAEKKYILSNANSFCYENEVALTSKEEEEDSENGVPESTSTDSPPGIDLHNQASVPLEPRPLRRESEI
KCNQ1 block val = human KCNQ1 channel inhibition, validation assay; shares compounds with KCNQ1 inh; KCNQ1 cell line, FluxOR thallium flux fluorescence; inhibition, % at 10 µM; 1,600 tested, 93% active; AID 588353;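 active means primary screen active, with duplicate mean exceeding buffer control mean plus 3 SD of buffer wells, cut at about 28% in these data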;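 further: 0% = buffer control ratio and 100% = XE991 inhibitor control ratio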
CHO KCNQ1 ctr = KCNQ1 inhibitor counter-screen hit in parental CHO cells. shares compounds with KCNQ1 inh. parental CHO-K1, FluxOR thallium flux fluorescence ratio; stronger effect = lower value; zero means no signal rise above baseline. 1,600 tested, 21% active. fluorescence ratio (Tl flux) at 10 µM;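 active means mean of duplicate thallium-flux fluorescence ratios in parental host cells more than 5 SD below the buffer control mean, cut at about 0.38 in these data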;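 further: ratio is peak minus minimum fluorescence divided by baseline fluorescence; actives read low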
KCNQ1 ephys val = confirmation of human KCNQ1 potassium channel inhibitors by electrophysiology. shares compounds with KCNQ1 inh. KCNQ1-CHO cells, automated patch clamp current. calls only at 10 µM. 490 tested, 20% active. AID 624120;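 active means KCNQ1 current drop exceeding 3 SD of negative control wells, seen in both duplicate runs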;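 further: steady state current during a 2 s step from -80 to +40 mV; negative values mean current inhibition and positive values mean potentiation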
KCNQ2 spec = KCNQ1 inhibitor that also blocks rat KCNQ2 channel; AID 651746; shares compounds with KCNQ1 inh; inhibition, % at 10 µM; KCNQ2 cells, FluxOR thallium flux fluorescence; 1,600 tested, 71% active;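 active means mean percent inhibition of the KCNQ2 thallium signal more than 5 SD above the buffer-only control wells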;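 further: KCNQ2 expressed in CHO cells; 0% = buffer control wells and 100% = XE-991 inhibitor control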
KCNQ1-KCNE1 inh = KCNQ1 inhibitor that also blocks human KCNQ1/KCNE1 channel. shares compounds with KCNQ1 inh. inhibition, % at 10 µM. AID 652147. 1,600 tested, 77% active. KCNQ1/KCNE1 cells, FluxOR thallium flux fluorescence;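 active means mean percent inhibition of duplicate wells above the buffer-only control mean plus 3 SD of those controls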;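 further: 0% = buffer only wells and 100% = XE-991 inhibitor control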
KCNK9 block conf = human KCNK9 inhibitor confirmation | shares compounds with KCNK9 inh | HEK293 KCNK9 cells, FluxOR thallium flux fluorescence | inhibition, % at 10 µM | 4,900 tested, 43% active | AID 492992;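 active means thallium signal inhibited by more than 5 SD of the compound-free buffer control wells, on both duplicate plates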;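 further: 0% = assay buffer control wells without compound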
Kir21 sel = mouse Kir2.1 off-target activity of KCNK9 modulators; 4,900 tested, 4% active; AID 492993; Kir2.1 cells, FluxOR thallium flux fluorescence; shares compounds with KCNK9 inh; inhibition, % at 10 µM;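 active means thallium signal drop more than 5 SD beyond the mean of the no-compound control wells, seen in both duplicate plates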;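 further: signal is fluorescence rise after thallium addition divided by baseline fluorescence; plate controls were assay buffer only for no effect and full block by chlorpromazine control for full effect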
HEK293 Tl ctr = second check of KCNK9 modulator effects in non-induced HEK293 cells | shares compounds with KCNK9 inh | FluxOR thallium flux | inhibition, % at 10 µM | 4,900 tested, 40% active | AID 492997;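 active means thallium signal drop beyond 5 SD of the untreated control mean, on both duplicate plates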;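 further: plate controls were buffer only IC0 wells for no effect and SID17386958 at its maximal inhibitory level for full effect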
KCNK3 confirm = confirmation of human KCNK3 two-pore domain potassium channel inhibitors; 2,400 tested, 99% active; shares compounds with KCNK3 block; ratio percent of control, % at 10 µM; CHO-KCNK3 thallium flux, FluxOR fluorescence; 0% buffer, 100% carvedilol maximal block;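 active means ratio percent of control, averaged over triplicates, above buffer control mean plus 5 SD, cut at about 64% in these data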;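 further: ratio is the fluorescence rise from min to max over baseline after thallium stimulus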
KCNK3 uninduced = activity in cells without induced KCNK3 expression; shares compounds with KCNK3 block; non-induced KCNK3 parental cells, FluxOR thallium flux; stronger effect = lower value; thallium flux ratio (lower = more inhibition) at 10 µM; 2,400 tested, 40% active;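 active means thallium flux ratio, averaged over three wells, more than 5 SD below the buffer control mean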;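 further: host cells are CHO cells without KCNK3 induction; ratio is peak minus trough fluorescence over baseline then normalized to buffer controls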
* hit, by the source's call; i = inactive; x = not tested or not shown; + = active, no number. Shown are actives, neighbours in structure and some others; about 3.8% of the full set was active somewhere.

SMILES | KCNK9 inh | hERG rescue | KCNQ1 inh | KCNQ1 pot | KCNK3 block | Kir21 block | KCNK9 block conf | Kir21 sel | HEK293 Tl ctr | others
Oc1ccc2ccccc2c1CN1CC=C(c2ccccc2)CC1 | i | -2.5 | i | i | i | 0.26 | i | i | i
Cc1ccc(O)c(C(=O)c2cc(C(=O)NCCC(C)C)c(=O)n(CCC(C)C)c2)c1 | i | -14.2 | 19* | i | -9.48* | -0.22 | x | x | x | KCNQ1 block val=129.5*;CHO KCNQ1 ctr=0.389;KCNQ1 ephys val=i;KCNQ2 spec=125.7%*;KCNQ1-KCNE1 inh=124.0%*;KCNK3 confirm=131.7*;KCNK3 uninduced=0.156*
CCOP(=O)(NC(C)C)Oc1ccc(SC)c(C)c1 (configuration not stated) | x | x | x | x | i | x | x | x | x
COc1ccc(-[n+]2c(-c3ccccc3)cc(-c3ccc(C)cc3)cc2-c2ccccc2)cc1 | -16.4* | -31.2 | 15* | i | -8.87* | -12.8* | 60.5%* | 78.0%* | 29.5%* | KCNQ1 block val=94.5*;CHO KCNQ1 ctr=0.44;KCNQ1 ephys val=+;KCNQ2 spec=109.3%*;KCNQ1-KCNE1 inh=163.0%*
Brc1ccc(-[n+]2c(-c3ccccc3)cc(-c3ccccc3)cc2-c2ccccc2)cc1 | -8.27* | -32.7 | 7* | i | i | -8.37* | 64.0%* | 58.5%* | i
Cc1cc(C)nc(NC2=NCCS2)n1 | i | -7.9 | i | i | i | 0.31 | x | x | x
CCOC(=O)C1(CCc2ccccc2)CCN(Cc2csc(C(C)=O)c2)CC1 | i | -12.6 | i | i | i | -1.65 | i | i | i
COc1cc2c(cc1OC)CC[N+](C)=C2 | i | -5.8 | i | i | i | 0.01 | x | x | x
Brc1cccc(CNCCc2ccc3c(c2)OCO3)c1 | i | -1.3 | 6* | i | i | -2.94 | x | x | x | KCNQ1 block val=100.5*;CHO KCNQ1 ctr=0.441;KCNQ1 ephys val=+;KCNQ2 spec=85.7%*;KCNQ1-KCNE1 inh=53.5%*
COc1cc2c(ccc3c4cc(OC)c(OC)cc4c[n+](C)c23)cc1O | x | x | x | x | i | x | x | x | x
O=c1[nH]c(O)c(/C=C2\C=NN=C2c2ccccc2)c(=O)[nH]1 | i | -1.5 | i | i | i | 0.54 | x | x | x
C/C(=N\N1CCCCC1c1cccnc1)c1c(O)n(C2CCCCC2)c(=S)[nH]c1=O (configuration not stated) | -14* | -9.8 | i | i | i | 0.67 | 75.0%* | i | 55.5%*
O=c1ccc2cc(O[C@@H]3O[C@@H](CO)[C@H](O)[C@@H](O)[C@@H]3O)c(O)cc2o1 | i | -8.5 | i | i | i | 0.04 | x | x | x
CCOc1ccccc1CNCCc1ccc2c(c1)OCO2 | i | -8.5 | i | i | i | -3.15 | x | x | x
COc1cccc(-n2c(-c3ccoc3)nc3ccccc3c2=O)c1 | -17.9* | -7.8 | i | i | i | -0.34 | i | i | i
O=C(Nc1cccc(C(F)(F)F)c1)OC1CN2CCC1CC2 (configuration not stated) | i | -4.5 | i | i | i | -1.58 | x | x | x
C=CCn1c(O)c(C=Nc2ccc(F)cc2)c(=O)[nH]c1=O | i | -9.6 | i | i | i | 1.08 | x | x | x
Cc1ccc(-c2cc(-c3ccccc3)cc(-c3ccccc3)[n+]2-c2ccc(C(=O)O)cc2)cc1 | i | -3.5 | i | i | i | 1.07 | x | x | x
CC(C)=CCc1c(O)cc2c(c1O)C(=O)CC(c1ccc(O)cc1)O2 (configuration not stated) | -16.7* | -19.8 | i | i | i | 0.33 | i | i | i
Fc1ccc(C2=CCN(C(c3cccs3)c3nnnn3CCc3ccccc3)CC2)cc1 (configuration not stated) | -14.4* | -5.7 | i | i | i | 0.83 | 60.5%* | i | 35.5%*
CCOC(=O)C1(CCc2ccccc2)CCN(Cc2cccc3cnccc23)CC1 | i | -14.9 | i | i | i | -0.09 | i | i | i
COc1cccc(-n2c(C)nc3ccccc3c2=O)c1 | i | 0.1 | i | i | i | -1.15 | x | x | x
Cc1ccc(OCCn2cccc2/C=C2/C(=O)NC(=O)N(Cc3ccco3)C2=O)cc1 | i | -3.6 | i | i | i | -1.49 | i | i | i
OC1(c2ccc(F)cc2)CC2CCC(C1)N2Cc1nnnn1C1CCCC1 (configuration not stated) | i | -0.5 | i | i | i | -0.09 | x | x | x
O=C(O)C1C2CCC(O2)C1C(=O)NC1CCCCC1 (configuration not stated) | i | 0.8 | i | i | i | 1.31 | x | x | x
CCCCn1c(O)c(/C(CC)=N/N2CCCCC2c2cccnc2)c(=O)[nH]c1=S (configuration not stated) | -18.1* | -10.6 | i | i | i | 3.98 | 77.5%* | i | 55.5%*
CCOC(=O)C1(CCOc2ccccc2)CCN(Cc2ccccc2OC)CC1 | i | -11.1 | i | i | i | -2.76 | i | i | i
C=CCN1CC[C@]23c4c5ccc(O)c4OC2C(O)C=CC3[C@H]1C5 (some centres not stated) | x | x | x | x | i | x | x | x | x

Screens: PubChem BioAssay, Johns Hopkins Ion Channel Center
